Laboratory results: PubChem BioAssay AID624353 (The Scripps Research Institute Molecular Screening Center, 2012)
Active and inactive are the calls of the source.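 How the source made its calls: active means insulin-degrading enzyme inhibitors with IC50 at or below 10 µM; inactive means the rest.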

Target: Insulin-degrading enzyme (Homo sapiens) (UniProt P14735)
Experiment: inhibition of recombinant WT IDE Abeta cleavage – biochemical, fluorescence polarization, FAbetaB substrate, round 2, counter-screen for IDE inhibitor project, late-stage follow-up (AID 624353)
Outline: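 material = recombinant wild-type insulin-degrading enzyme (IDE), purified enzyme | amount = 1 nM IDE | buffer or medium = HEPES, pH 7.4 | reagent = 100 nM fluorescein-Aβ-biotin substrate | times = reaction at room temperature | detection = fluorescence polarization, ex 485 nm, em 525 nm | controls = DMSO-only wells as low control, IDE inhibitor Ii1 as high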

Insulin-degrading enzyme (Homo sapiens), sequence (P14735 whole entry, looked up): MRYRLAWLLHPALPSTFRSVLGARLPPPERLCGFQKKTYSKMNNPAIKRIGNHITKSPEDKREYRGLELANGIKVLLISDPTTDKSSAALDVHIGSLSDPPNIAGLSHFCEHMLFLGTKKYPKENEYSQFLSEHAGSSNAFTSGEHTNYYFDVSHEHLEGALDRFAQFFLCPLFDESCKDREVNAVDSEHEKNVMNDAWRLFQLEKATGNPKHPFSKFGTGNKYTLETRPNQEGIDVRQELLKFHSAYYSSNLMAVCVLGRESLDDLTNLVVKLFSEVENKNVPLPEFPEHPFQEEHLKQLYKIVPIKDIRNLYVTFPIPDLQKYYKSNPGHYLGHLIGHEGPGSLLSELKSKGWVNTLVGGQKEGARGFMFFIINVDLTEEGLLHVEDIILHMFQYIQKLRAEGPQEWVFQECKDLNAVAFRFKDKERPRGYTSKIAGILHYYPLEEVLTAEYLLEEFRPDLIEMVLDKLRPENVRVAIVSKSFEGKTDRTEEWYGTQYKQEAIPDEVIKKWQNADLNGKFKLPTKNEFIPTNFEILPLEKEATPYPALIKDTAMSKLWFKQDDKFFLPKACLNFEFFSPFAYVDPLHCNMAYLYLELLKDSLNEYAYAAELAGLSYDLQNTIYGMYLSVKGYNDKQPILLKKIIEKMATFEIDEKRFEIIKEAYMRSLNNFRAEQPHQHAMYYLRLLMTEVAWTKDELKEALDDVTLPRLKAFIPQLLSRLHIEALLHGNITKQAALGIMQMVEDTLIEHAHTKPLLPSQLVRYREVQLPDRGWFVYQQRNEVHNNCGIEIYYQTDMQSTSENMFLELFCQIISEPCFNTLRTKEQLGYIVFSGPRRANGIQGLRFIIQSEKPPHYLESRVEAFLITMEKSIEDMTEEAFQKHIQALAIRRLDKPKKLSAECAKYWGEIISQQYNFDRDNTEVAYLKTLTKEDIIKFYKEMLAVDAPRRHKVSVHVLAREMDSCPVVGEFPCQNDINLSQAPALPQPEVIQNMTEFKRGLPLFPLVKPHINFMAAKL

Row | IC50 | Compound
1 | > 33 µM (inactive) | O=C(c1ccc(Oc2ccccc2)cc1)N1CCN(C(=O)C2COc3ccccc3O2)CC1 (centres undefined)
2 | > 33 µM (inactive) | COc1ccc(C(=O)N2CCN(C(=O)C(c3ccccc3)c3ccccc3)CC2)cc1OC
3 | > 33 µM (inactive) | COc1cc(C(=O)N2CCN(C(=O)C3COc4ccccc4O3)CC2)cc(Cl)c1OC (centres undefined)
4 | > 33 µM (inactive) | CCOc1ccc(C(=O)N2CCN(C(=O)C3COc4ccccc4O3)CC2)cc1 (centres undefined)
5 | 6 µM | CC(=O)Nc1ccccc1C(=O)N1CCN(C(=O)C2COc3ccccc3O2)CC1 (centres undefined)
6 | 4 µM | COc1cccc(C(=O)N2CCN(C(=O)C3COc4ccccc4O3)CC2)c1 (centres undefined)
7 | > 33 µM (inactive) | O=C(c1ccc(Oc2ccc(F)cc2)cc1)N1CCN(C(=O)C2COc3ccccc3O2)CC1 (centres undefined)
8 | 7 µM | O=C(c1ccc2nc(C(F)(F)F)[nH]c2c1)N1CCN(C(=O)C2COc3ccccc3O2)CC1 (centres undefined)
9 | > 33 µM (inactive) | O=C(c1ccc(OCC2CCCO2)cc1)N1CCN(C(=O)C2COc3ccccc3O2)CC1 (centres undefined)
10 | > 33 µM (inactive) | Cc1nc(COc2ccc(C(=O)N3CCN(C(=O)C4COc5ccccc5O4)CC3)cc2)cs1 (centres undefined)

Second part, the compound before the results:

Row | Compound | IC50
11 | Cc1ccc(COCc2nnc(SCc3nc4ccccc4[nH]3)n2Cc2ccco2)cc1 | > 33 µM (inactive)
12 | c1coc(Cn2c(SCc3nc4ccccc4[nH]3)nnc2-c2ccco2)c1 | > 33 µM (inactive)
13 | COc1ccc(C(=O)N2CCN(C(=O)COc3ccc(Cl)cc3)CC2)cc1OC | > 33 µM (inactive)
14 | c1ccc(-c2nnc(SCc3nc4ccccc4[nH]3)n2Cc2ccco2)nc1 | > 33 µM (inactive)
15 | c1coc(Cn2c(SCc3nc4ccccc4[nH]3)nnc2-c2cccs2)c1 | > 33 µM (inactive)
16 | c1coc(Cn2c(SCc3nc4ccccc4[nH]3)nnc2-c2cnccn2)c1 | > 33 µM (inactive)
17 | Clc1ccc(COCc2nnc(SCc3nc4ccccc4[nH]3)n2Cc2ccco2)cc1 | > 33 µM (inactive)
18 | c1ccc(-c2nnc(SCc3nc4ccccc4[nH]3)n2Cc2ccco2)cc1 | > 33 µM (inactive)
19 | COc1ccc(C(=O)N2CCN(C(=O)C3CC(=O)N(c4ccccc4)C3)CC2)cc1OC (centres undefined) | > 33 µM (inactive)
20 | Cc1ccc(-c2nnc(SCc3nc4ccccc4[nH]3)n2Cc2ccco2)cc1 | > 33 µM (inactive)
21 | COc1ccc(OCC(=O)N2CCN(C(=O)c3ccc(OC)c(OC)c3)CC2)cc1 | > 33 µM (inactive)
22 | COc1ccc(C(=O)N2CCN(C(=O)COc3ccc(C)cc3)CC2)cc1OC | > 33 µM (inactive)
23 | COc1ccc(C(=O)N2CCN(C(=O)COc3ccccc3)CC2)cc1OC | > 33 µM (inactive)
24 | COc1ccc(C(=O)N2CCN(C(=O)CCc3c[nH]c4ccccc34)CC2)cc1OC | > 33 µM (inactive)
